Results gathered from unrelated publications.
Compare with care: the assays were run in different laboratories.

`N#C[C@@]1(c2ccc3c(N)ncnn23)O[C@H](COC(=O)C2CCCCC2)[C@@H](O)[C@H]1O` has a CC50 of 44.7 µM (HEp-2; cell growth or viability, CCK-8; 5 days).
`COCC(=O)N1CCC[C@H](C(=O)NCc2nc(-c3ccc(C)nc3)cs2)C1` gave a microsomal CLint of 5.1 µL/min/mg (metabolic stability; human, liver microsomes; 0.5 µM).
The inhibition of `NC/C(=C\F)COc1cccc(Cn2c(=S)[nH]c(=O)c3[nH]cnc32)c1` is reported as < 50% (Solute carrier organic anion transporter family member 1B3 (SLCO1B3, Homo sapiens, UniProt Q9NPD5); transporter uptake, inhibitor; 30 µM).
`Nc1ccn([C@@H]2O[C@H](CO)[C@@H](O)C2(F)F)c(=O)n1` gave a viability of 68.6% (MCF7; cell growth or viability, MTT; 0.625 µg/mL, 48 h).
`CC(C)[C@@H](N)C(=O)OC[C@H]1O[C@@](C#N)(c2ccc3c(N)ncnn23)[C@H](O)[C@@H]1O` gave a CC50 of > 100 µM (HEp-2; cell growth or viability, CCK-8; 5 days).
The microsomal CLint of `COCC(=O)N1CCC[C@H](C(=O)NCc2nc(-c3cncnc3)cs2)C1` is reported as < 7 µL/min/mg (metabolic stability; human, liver microsomes; 0.5 µM).
The CC50 of `O=C1CCC(N2C(=O)c3cccc(NCCc4cn(Cc5ccc(-c6nc7cc(-c8ccccc8)ccn7c6Nc6ccc(C(=O)O)cc6)cc5)nn4)c3C2=O)C(=O)N1` (stereo not shown) is reported as 108 µM (MCF7; cell growth or viability; 72 h).
The CC50 of `O=C(Nc1ccc(S(=O)(=O)O)c2ccccc12)c1ccc(=O)oc1` is reported as > 12.5 µM (TZM-bl; cell growth or viability, resazurin).
The microsomal CLint of `C[C@H]1[C@@H](C(=O)NCc2nc(-c3ccc(C#N)cc3)cs2)CCCN1C(=O)[C@H]1CCO1` is reported as 45 µL/min/mg (metabolic stability; male Sprague-Dawley rat, liver microsomes; 0.5 µM).
The CC50 of `CC[C@H](C)[C@H](N)C(=O)OC[C@H]1O[C@@](C#N)(c2ccc3c(N)ncnn23)[C@H](O)[C@@H]1O` is reported as > 100 µM (HEp-2; cell growth or viability, CCK-8; 5 days).
With `COc1ccc2c(c1)CN(C(=O)CCN1CCC(Cc3ccccc3)CC1)CC[S@@+]2[O-]` the clearance was 223 mL/min (male human, plasma; intravenous, 0.15 mg/kg, healthy volunteers).
`CCONC(=O)N1CCC[C@H](C(=O)NCc2nc(-c3ccccc3)cs2)C1` has a microsomal CLint of 10 µL/min/mg (metabolic stability; human, liver microsomes; 0.5 µM).
The CC50 of `CC(C)C(=O)OC[C@H]1O[C@@](C#N)(c2ccc3c(N)ncnn23)[C@H](O)[C@@H]1O` is reported as 81.6 µM (HEp-2; cell growth or viability, CCK-8; 5 days).
